Assay results taken from the EternaBench riboswitch data.

Tested on: MS2 coat protein
Assay: apparent Kd, MS2 coat protein; higher = weaker binding; RNA-MaP array; FMN 200 µM where present
Method in brief: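 Two titrations, one without ligand and one with constant ligand, were run with SNAP-549-labelled MS2 coat protein from 0.7 or 1.5 nM, doubling to 3 µM. The targets were designs transcribed by stalled E. coli RNA polymerase on Illumina sequencing-chip clusters, in 100 mM Tris-HCl pH 7.5, 80 mM KCl, 4 mM MgCl2, BSA, DTT, yeast tRNA and Tween-20. The apparent Kd is the median of filtered per-cluster binding-curve fits, with green signal normalised to red-channel RNA signal and control-cluster median Fmax.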

[1] = designed as: OFF switch for flavin mononucleotide, no ligand
[2] = ligand present: flavin mononucleotide, designed as: OFF switch for flavin mononucleotide
[3] = designed as: ON switch for flavin mononucleotide, no ligand
[4] = ligand present: flavin mononucleotide, designed as: ON switch for flavin mononucleotide

| Sequence | apparent Kd [1] [nM] | apparent Kd [2] [nM] | apparent Kd [3] [nM] | apparent Kd [4] [nM] |
| --- | --- | --- | --- | --- |
| GGAUCGUAUGUCAGGAUAUACCACUGGAUACAGUGGUAGAAGGGACAUGAGGAUCACCCAUGUGUUAUCGAUCC | 58.9 | 124 | – | – |
| CUAUGAAGAAUAGGAUAUUCGAUCAUGAGGAUAGAAGAAGGGUUACAUGAGGAUCACCCAUGUAUGCACAUGAGGAUCCCUUAG | 167 | 195 | – | – |
| GGAUUUACUGAGGAUAUUGCAUCACCCGACUGAUAAGAAGGCAGAACAUGAGGAUCACCCAUGUGGGUACUCAC | 53.7 | 63.2 | – | – |
| GAGCGAAAGCUCAAUGUCGAUAGCAGAAGGACGUGAAAACAUGAAAACACAUGAGGAUCACCCAUGUAGGAUAUGCUAUCGACU | 11.2 | 27.6 | – | – |
| UCCGUGUGAGGAUAUUACGCUGUUCGGGAAACGCUCAUAGGUAAGAAGGCACAUGAGGAUCACCCAUGUCCAUA | 23.7 | 54.8 | – | – |
| AAAAAACAAGGAUAUACGCACGAGGAUUGUCUUAAUUUUUGACAUGAGGAUCACCCAUGUAGAAGGUGUUAAAA | 75.7 | 79.2 | – | – |
| GGGCUCGGAGGAUAUACAAUGGGCCCGGGAAACCGGGCCCUACAUGAGGAUCACCCAUGUAGAAGGUCGGGUCU | 15.5 | 24.1 | – | – |
| GCGUUGUACGAGAAGGCCAAUACAUGAGGAUCACCCAUGUUAAGUUGUUUUGGAGGAUAUCGAUCACAUUCAAUAAUGCAACGC | 6.71 | 5.77 | – | – |
| UUGCCUCAGAACAUGAGGAUCACCCAUGUGCUGCGGGCAACGUAGGAUAUGAUGGUUUGAUACCAUCAGAAGGAUGAUGGUACC | – | – | 5.4 | 5.21 |
| UGGUACUAGGGAGGAUAUGGGAAGAUACAUGAGGAUCACCCAUGUUUAAGAAUACCGAGAGGCAACUAGAAGGCCCUAGUACCU | – | – | 192 | 13.3 |
| CCGGAUAUGCAGGAUAUCGUAACGGAAACGUUACGAGAAGGGUAUACAUGAGGAUCACCCAUGUGUCCUACCGG | 28.1 | 32.3 | – | – |
| GCCGAACAUGAGGAUCACCCAUGUCCGGGUAGUCAAGGAUAUGGGAAGGCAAUGCCGUGGCCAGAAGGUGGCUAUC | – | – | 99.3 | 21.3 |
| AAUAUGUUGCAGAAGGUUAUAUUUAUUUAGUACCUCAUGACAUGAGGAUCACCCAUGUUUUUGUUGAAGGAUAUGCAAUAUAUU | 17.1 | 13.7 | – | – |
| UGGUACUAGGGAGGAUAUGGGCAGAUACAUGAGGAUCACCCAUGUUUAAGAAUGCCGAGAGGCAACUAGAAGGCCCUAGUACCU | – | – | 553 | 25.5 |
| GAUUUACAUGAGGAUCACCCAUGUGAGGAUAUGGAAUGGCUCAUUGUCUGAUUUCCUUCUAGAAGGCACAUCUU | 43.7 | 51 | – | – |
| GGGUUGCUACAAGGAUAUGAUGAAAGUGAGACAUCAGAAGGUGUAGUAUCACAUGAGGAUCACCCAUGUAGAACAACCCAAACC | – | – | 369 | 23 |
| GACAUGAGGAUCACCCAUGUCCCUCCAGAAGGCUGGCGCGCGAAACCUAAAUCAGUUCCGGGCACAGAGGAUAUGGGCGGUUGG | – | – | 164 | 34.3 |
| UUAUUUAGGUAGGAUAUCGAUACUAAUUAUUAUCGAGAAGGGUCUACAUGAGGAUCACCCAUGUUAGCAUGUUU | 28 | 27.7 | – | – |
| GUGUACGUAGGAUAUACAUGAGGAUCACCCAUGUGAAUAAGAUAGAAUAAGAUAAAGUGUAGAAGGACGAGUGU | 37.3 | 30.5 | – | – |
| UACAUUAACAUGAGGAUCACCCAUGUUGGCCAGUCUCUCACCAGAAGGCACGUAGAGUACAACAGUGAGGAUAUGGGUGACAUA | – | – | 139 | 86.1 |
| GUGUAGAUAUCAGGAUAUCUAUUUCCUACAUGAGGAUCACCCAUGUAGAUGAUCACCCAUGUAAAGGAGAAGGGAUGUCUAUAC | – | – | 163 | 138 |
| UUCGGACUAUCAGGAUAUGGUGUAGCCUAGUAAAGGACAUGAGGAUCACCCAUGUACCAUUGGUACCAGAAGGGAUGAUCCUAC | – | – | 29.9 | 24.9 |
| GGUUGGCGAGGAUAUACAUGAGGAUCACCCAUGUGGUCCUGUGGCUGGUCAAACCUUUGUAGAAGGCGCGGGUC | 236 | 228 | – | – |
| CCGCCCUGAGGAUAUCCACCCUCAUACAUGAGGAUCACCCAUGUUCACCCUUGGGUUCCCGGAGAAGGCAGCUUUC | 347 | 393 | – | – |

| Sequence | apparent Kd [1] [nM] | apparent Kd [2] [nM] | apparent Kd [3] [nM] | apparent Kd [4] [nM] |
| --- | --- | --- | --- | --- |
| UAUGAGCGAGGAUAUGCUUGGGACUGUCGGAAGGUGGCGGGACAUGAGGAUCACCCAUGUAGAAGGCGCGAGCG | 70.7 | 82.8 | – | – |
| UGGUACAACGGAGGAUAUCAUGUAGAUACAUGAGGAUCACCCAUGUCGAUGGAGACAUCGGAGAUUGAGAAGGCCGUUGUACCU | – | – | 692 | 30.1 |
| CUUGUGUGAGGAUAUGACAAUGGUAUCUUCGGAUACCAUUGUCAGAAGGUACAUGAGGAUCACCCAUGUAGAUC | 91 | 140 | – | – |
| AUGAGUAAAGCAGGAUAUCUAUUGUCUCUGUAACAUGAGGAUCACCCAUGUAGAGAAGGGCUUAGUCAUACUCUUCGGAGUUGA | 7.27 | 9.55 | – | – |
| UAAAAGACUAGCAAAUAAGUUCCACAUGAGGAUCACCCAUGUCAGGAUAUGAGCAGCAAAGCUGCUCAGAAGGGACAGCUAGUC | 5.53 | 6.99 | – | – |
| UCGCUCCGUGUAGGAUAUCGCCGUUCUAUUCGGCGAGAAGGACAUGAGGAUCACCCAUGUAUGUUAUUAUCACGCGUGGCGCAA | 16 | 19.1 | – | – |
| AGAGCCUCGUGAGGAUAUACAUGAGGAUCACCCAUGUAAAUGAAAGAUAACGAGGAAACUCGAAUGUAGAAGGCACGAGGCUCA | 24.4 | 182 | – | – |
| UAGACAUGAGGAUCACCCAUGUACUGGAUUUCAACGCGAUCACAGGAUAUACGGGAUUCGUCCACGUAGAAGGGUGACAACGUC | – | – | 143 | 35.1 |
| GAUAAGGAAGGAUAUGUGGCCUUAUACAUGAGGAUCACCCAUGUUACGACAUACCACUACACAGAAGGUCUAUUAC | 32.2 | 30.5 | – | – |
| ACCAAUGCAGGAUAUACAUGAGGAUCACCCAUGUAUAACCUACAUAGGUGAUCAUCAUGUAGAAGGGCAUUGGA | 14.6 | 15.1 | – | – |
| CGCUCAGAGAACGAUACGAAUAGACAUGAGGAUCACCCAUGUAGAAGGACAACGGAAUAAACGUUGUAGGAUAUACAUUUAGUG | 34.3 | 90.4 | – | – |
| UGCCGCAACAACGCGGCGUCACAUGAGGAUCACCCAUGUUCACAGGAUAUGCGAUAGCCAACGAAGCAGAAGGGUGAUUACUUA | – | – | 53.7 | 219 |
| UUAAUUAUACAAGGAUAUCUAUUGUAAUUUCGUCUUACAUGAGGAUCACCCAUGUUAAUAUUUUUAGAGAAGGUGUAUUUUCAG | – | – | 113 | 63.7 |
| GGAUAUAUUACAUGAGGAUCACCCAUGUCAGAAAGGGUAAUCAGAAGGUACUAUUAGAGAAAGAGUAAGGAUAUGAUUAUAUCC | – | – | 630 | 147 |
| UGGACGGGAGGAUAUACAUGAGGAUCACCCAUGUAAAAUUGUAUAAUAUAUAGUUCGUGUAGAAGGUUUGUUUU | 49.6 | 44.7 | – | – |
| GUAUCUUACCGAGGAUAUUUACGAUUAGUGUAGACAUGAGGAUCACCCAUGUGGCGUUAGUCACGGGAGAAGGCGGUUUGAUAC | – | – | 92.2 | 20.5 |
| UUACUCAUGUAAGGAUAUGCAGCCGAAACGGCUGCAGAAGGUACUAAAAUACAUGAGGAUCACCCAUGUCUUUUUAAUUUAGAU | – | – | 75.5 | 47.6 |
| GAUUCACAUGAGGAUCACCCAUGUGAGGAUAUCUAGGUGCGGAGGCUAAGGCCUCCAGAGAGAAGGCACAUGGC | 27.3 | 41.3 | – | – |
| GCAAGAAUAGGAUAUACACCGUGUCAGCUUUUAUAUAUCGCACAUGAGGAUCACCCAUGUAGAAGGGUUCUCUG | 420 | 353 | – | – |
| GUAGCACAAACAAAUGUAACAUGAGGAUCACCCAUGUGUUAUGAGGAUAUGGAUGUGAAGUUAAUCCAGAAGGCAUUAUGCUAC | – | – | 18.6 | 11.3 |
| CAGCGAAAGUAGAAGGCAGUACUGAUACAGUACUGAGGAUAUACAUGAGGAUCACCCAUGUACUUCAGCUGGAAAUAAAUAAAA | 5.59 | 6.32 | – | – |
| GAUUCACAUGAGGAUCACCCAUGUCGUUUAAUGGGAGGAUAUACGUGGACCGUAGUCCGCGUAGAAGGCCUAAUUG | – | – | 95.1 | 25.6 |
| GGUCCAACAUGAGGAUAUAGCACCUUAUUGGUGCUAGAAGGCGUGUCGGUAGACAUGAGGAUCACCCAUGUAAUACAUUGGACC | – | – | 218 | 28.5 |
| UUUAUGUGAGGAUAUACGAAUAGUAAGUAAGUAUUACAGACGUAGAAGGCACAUGAGGAUCACCCAUGUGAACC | 38.5 | 78 | – | – |
